How the values were obtained:
[1] = target: CYP3A4 (Homo sapiens, UniProt P08684); experiment: Inhibition of CYP3A4 at 10 uM using testosterone as substrate; assay type: ADME; conditions: probe testosterone
Method in brief: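 CYP3A4 inhibition measured as percent inhibition at 10 μM test compound, testosterone as substrate.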

[2] = tested on: HUVEC; experiment: Antiangiogenic activity in HUVEC assessed as inhibition of VEGF-induced proliferation after 3 days by WST-8 assay; assay type: functional, cell-based; conditions: Homo sapiens, 72 h
Method in brief: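 HUVEC seeded and incubated 1 day, then VEGF plus test compound added; cell number counted after 3 further days of incubation. Growth rate calculated relative to control; IC50 is concentration giving half inhibition of VEGF-induced proliferation, in nM.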

[3] = tested on: B16; experiment: Antitumor activity against mouse B16 cells xenografted in C57BL/6N mouse assessed as tumor growth at 100 mg/kg, po qd for 10 days relative to control; assay type: functional; conditions: B16, 240 h
Method in brief: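 B16 cell suspension injected subcutaneously under anesthesia into female C57BL/6 mice, six weeks old. Compound suspension given orally once daily; ten days after cell injection, tumors excised and weighed, anti-cancer effect calculated relative to control.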

[4] = tested on: Rattus norvegicus; experiment: Antiinflammatory activity in Lewis rat adjuvant arthritis model assessed as inhibition of paw edema at 10 mg/kg, po qd for 20 days relative to control; assay type: functional; conditions: 480 h
[5] = tested on: Rattus norvegicus; experiment: Antiangiogenic activity in Brown Norway rat assessed as inhibition of laser-induced neovascularization incidence rate at 3 mg/kg, po qd for 7 days relative to control; assay type: functional; conditions: 168 h
Method in brief: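 Male Brown Norway rats, eight weeks old, under anesthesia and mydriasis; krypton laser photocoagulation of Bruch's membrane. Compound suspension given orally once daily. Seven days after photocoagulation, fluorescein injected via tail vein, fundus photographed, fluorescence leaks counted; neovascularization incidence rate compared with control.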

[6] = species: Rattus norvegicus; experiment: animal or person; conditions: Brown Norway, po, 168 h, read-out: INH

Sequence of CYP3A4 (P08684 whole entry): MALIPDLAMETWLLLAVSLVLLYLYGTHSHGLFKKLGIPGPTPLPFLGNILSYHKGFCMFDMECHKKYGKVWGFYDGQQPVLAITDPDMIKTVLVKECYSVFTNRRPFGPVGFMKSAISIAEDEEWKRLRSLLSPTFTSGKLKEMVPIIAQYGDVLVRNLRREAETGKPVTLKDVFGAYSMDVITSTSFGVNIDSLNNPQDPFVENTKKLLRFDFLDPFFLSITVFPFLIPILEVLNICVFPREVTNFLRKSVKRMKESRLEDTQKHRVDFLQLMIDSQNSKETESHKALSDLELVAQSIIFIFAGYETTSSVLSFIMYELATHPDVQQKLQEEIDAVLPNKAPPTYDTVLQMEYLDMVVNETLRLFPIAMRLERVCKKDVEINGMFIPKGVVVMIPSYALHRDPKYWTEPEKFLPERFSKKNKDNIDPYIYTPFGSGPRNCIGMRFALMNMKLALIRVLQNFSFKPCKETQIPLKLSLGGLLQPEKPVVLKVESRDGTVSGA

inhibition at 10 µM [1]	SMILES	IC50 [2]	also measured
96%	Cc1cc(C)cc(NC(=O)c2cccnc2SCc2ccncc2)c1	–	–
–	Cc1cc(C)cc(NC(=O)c2cccnc2SCc2ccnc(NC(=O)CN(C)C)c2)c1	22 nM	–
16%	Cc1cc(C)cc(NC(=O)c2cccnc2SCc2cc[n+]([O-])cc2)c1	24 nM	inhibition in vivo at 100 mg/kg [3]: 76%
–	Cc1cc(C)cc(NC(=O)c2cccnc2SCc2cc[n+](C)cc2)c1	> 2000 nM	–
40%	Cc1cc(C)cc(NC(=O)c2cccnc2SCc2ccnc(F)c2)c1	13 nM	–
60%	Cc1cc(C)cc(NC(=O)c2cccnc2SCc2ccnc(Cl)c2)c1	12 nM	–
–	Cc1cc(C)cc(NC(=O)c2cccnc2SCc2ccnc(C)c2)c1	68 nM	–
48%	Cc1cc(C)cc(NC(=O)c2cccnc2SCc2ccnc(C#N)c2)c1	3.5 nM	–
21%	Cc1cc(C)cc(NC(=O)c2cccnc2SCc2ccnc(N)c2)c1	5.8 nM	–
–	CNc1cc(CSc2ncccc2C(=O)Nc2cc(C)cc(C)c2)ccn1	21 nM	–
20%	CC(=O)Nc1cc(CSc2ncccc2C(=O)Nc2cc(C)cc(C)c2)ccn1	< 0.91 nM	–
–	CC(=O)N(C)c1cc(CSc2ncccc2C(=O)Nc2cc(C)cc(C)c2)ccn1	65 nM	–
–	Cc1cc(C)cc(NC(=O)c2cccnc2SCc2ccnc(N3CCOCC3)c2)c1	84 nM	–
–	COc1cc(CSc2ncccc2C(=O)Nc2cc(C)cc(C)c2)ccn1	100 nM	–
69%	CSc1cc(CSc2ncccc2C(=O)Nc2cc(C)cc(C)c2)ccn1	100 nM	–
–	CNC(=O)c1cc(CSc2ncccc2C(=O)Nc2cc(C)cc(C)c2)ccn1	18 nM	–

inhibition at 10 µM [1]	SMILES	IC50 [2]	also measured
–	CCC(=O)Nc1cc(CSc2ncccc2C(=O)Nc2cc(C)cc(C)c2)ccn1	1.8 nM	–
–	COC(=O)Nc1cc(CSc2ncccc2C(=O)Nc2cc(C)cc(C)c2)ccn1	15 nM	–
–	Cc1cc(C)cc(NC(=O)c2cccnc2SCc2ccnc(NC(=O)CO)c2)c1	6.6 nM	–
24%	CNC(=O)Nc1cc(CSc2ncccc2C(=O)Nc2cc(C)cc(C)c2)ccn1	8.8 nM	inhibition in vivo at 100 mg/kg [3]: 43%
10%	Cc1cc(C)cc(NC(=O)c2cccnc2SCc2ccnc(NC(=O)CN)c2)c1	48 nM	–
14%	Cc1cc(C)cc(NC(=O)c2cccnc2SCc2ccnc(NC(=O)CNCCN(C)C)c2)c1	5.9 nM	inhibition in vivo at 100 mg/kg [3]: 83%; inhibition in vivo at 10 mg/kg [4]: 70%; inhibition in vivo at 3 mg/kg [5]: 55%
23%	Cc1cc(C)cc(NC(=O)c2cccnc2SCc2ccnc(NC(=O)CNCCCO)c2)c1	18 nM	inhibition in vivo at 100 mg/kg [3]: 77%
38%	CC(=O)Nc1cc(CSc2ncccc2C(=O)Nc2ccc(OC(F)(F)F)cc2)ccn1	3.9 nM	–
17%	O=C(CO)Nc1cc(CSc2ncccc2C(=O)Nc2ccc(OC(F)(F)F)cc2)ccn1	7.4 nM	inhibition in vivo at 100 mg/kg [3]: 85%
–	CNC(=O)Nc1cc(CSc2ncccc2C(=O)Nc2ccc(OC(F)(F)F)cc2)ccn1	20 nM	–
–	NCC(=O)Nc1cc(CSc2ncccc2C(=O)Nc2ccc(OC(F)(F)F)cc2)ccn1	49 nM	–
19%	CN(C)CC(=O)Nc1cc(CSc2ncccc2C(=O)Nc2ccc(OC(F)(F)F)cc2)ccn1	35 nM	–
29%	CN(C)CCNCC(=O)Nc1cc(CSc2ncccc2C(=O)Nc2ccc(OC(F)(F)F)cc2)ccn1	18 nM	inhibition in vivo at 100 mg/kg [3]: 79%
33%	O=C(CNCCCO)Nc1cc(CSc2ncccc2C(=O)Nc2ccc(OC(F)(F)F)cc2)ccn1	26 nM	inhibition in vivo at 100 mg/kg [3]: 79%
–	C[C@H]1C[C@H]2[C@@H]3CCC4=CC(=O)C=C[C@]4(C)[C@@]3(F)[C@@H](O)C[C@]2(C)[C@@]1(O)C(=O)COP(=O)(O)O [BETAMETHASONE PHOSPHORIC ACID]	–	inhibition in vivo at 1 mg/kg [6]: 96%
–	Clc1ccc(Nc2nnc(Cc3ccncc3)c3ccccc23)cc1 [VATALANIB]	–	inhibition in vivo at 10 mg/kg [4]: 23%
